Values after ≈ are worked out from the molar mass of the structure shown.
Legend:
Assay type in all cases: functional
Klebsiella pneumoniae [1] = assay: Antimicrobial activity against Klebsiella pneumoniae expressing beta-lactamase CTX by Etest based on multiple determinants
Summary of the method: (§1)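 Clinical isolates from tigecycline phase 3 trials were received as frozen primary cultures. Repeat isolates from one patient were riboprinted, and only the first of identical strains was kept. β-lactamase genes were assigned by PCR against control strains, plus isoelectric focusing. ESBL confirmation used Etest ESBL strips carrying ceftazidime or cefotaxime with clavulanic acid, read per the manufacturer's instructions.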

Escherichia coli [2] = assay: Antimicrobial activity against Escherichia coli expressing beta-lactamase AmpC by Etest
Summary of the method: (§2)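 Clinical isolates from tigecycline phase 3 trials were received as frozen primary cultures. Serial isolates from one patient were riboprinted, and only the first of identical strains was kept. β-Lactamase genes were assigned by PCR. ESBL confirmation used Etest ESBL strips carrying ceftazidime or cefotaxime, alone and combined with clavulanic acid, following the strip maker's instructions.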

Escherichia coli [3] = assay: Antimicrobial activity against Escherichia coli expressing beta-lactamase AmpC and extended-spectrum beta-lactamase by Etest; summary of the method: as §2
Escherichia coli [4] = assay: Antimicrobial activity against Escherichia coli expressing beta-lactamase CTX and SHV by Etest; summary of the method: as §2
Proteus mirabilis [5] = assay: Antimicrobial activity against Proteus mirabilis extended-spectrum beta-lactamase producing isolate by Etest; summary of the method: as §1
Klebsiella pneumoniae [6] = assay: Antimicrobial activity against Klebsiella pneumoniae expressing extended-spectrum beta-lactamase and beta-lactamase AmpC by Etest; summary of the method: as §2
Proteus mirabilis [7] = assay: Antimicrobial activity against Proteus mirabilis expressing extended-spectrum beta-lactamase by Etest based on multiple determinants; summary of the method: as §1
Proteus mirabilis [8] = assay: Antimicrobial activity against Proteus mirabilis expressing extended-spectrum beta-lactamase by Etest based on single determinant; summary of the method: as §1
Klebsiella pneumoniae [9] = assay: Antimicrobial activity against Klebsiella pneumoniae expressing beta-lactamase CTX by Etest based on single determinant; summary of the method: as §1
Klebsiella pneumoniae [10] = assay: Antimicrobial activity against Klebsiella pneumoniae expressing beta-lactamase SHV by Etest based on single determinant; summary of the method: as §1
Escherichia coli [11] = assay: Antimicrobial activity against Escherichia coli expressing beta-lactamase CTX by Etest based on single determinant; summary of the method: as §2
Klebsiella pneumoniae [12] = assay: Antimicrobial activity against Klebsiella pneumoniae expressing beta-lactamase SHV by Etest based on multiple determinants; summary of the method: as §1
Proteus mirabilis [13] = assay: Antimicrobial activity against Proteus mirabilis expressing beta-lactamase AmpC by Etest; summary of the method: as §1
Klebsiella pneumoniae [14] = assay: Antimicrobial activity against Klebsiella pneumoniae extended-spectrum beta-lactamase producing isolate by Etest; summary of the method: as §1
Escherichia coli [15] = assay: Antimicrobial activity against Escherichia coli expressing beta-lactamase SHV by Etest; summary of the method: as §2
Escherichia coli [16] = assay: Antimicrobial activity against Escherichia coli expressing beta-lactamase CTX by Etest based on multiple determinants; summary of the method: as §2
Escherichia coli [17] = assay: Antimicrobial activity against Escherichia coli extended-spectrum beta-lactamase producing isolate by Etest; summary of the method: as §2
Klebsiella pneumoniae [18] = assay: Antimicrobial activity against Klebsiella pneumoniae expressing beta-lactamase DHA by Etest; summary of the method: as §2
Klebsiella pneumoniae [19] = assay: Antimicrobial activity against Klebsiella pneumoniae expressing beta-lactamase SHV and CTX by Etest; summary of the method: as §1

Compound: CO/N=C(\C(=O)N[C@@H]1C(=O)N2C(C(=O)[O-])=C(C[N+]3(C)CCCC3)CS[C@H]12)c1csc(N)n1 [CEFEPIME]
- MIC50 (Klebsiella pneumoniae [1]): 16 µg/mL (≈ 33.3 µM)
- MIC90 (Klebsiella pneumoniae [1]): > 16 µg/mL
- MIC (Escherichia coli [2]): 2 µg/mL (≈ 4.16 µM)
- MIC50 (Escherichia coli [3]): 16 µg/mL (≈ 33.3 µM)
- MIC90 (Escherichia coli [3]): > 16 µg/mL
- MIC50 (Escherichia coli [4]): 16 µg/mL (≈ 33.3 µM)
- MIC90 (Escherichia coli [4]): > 16 µg/mL
- MIC50 (Proteus mirabilis [5]): 2 µg/mL (≈ 4.16 µM)
- MIC90 (Proteus mirabilis [5]): > 16 µg/mL
- MIC (Klebsiella pneumoniae [6]): 2 µg/mL (≈ 4.16 µM)
- MIC (Proteus mirabilis [7]): 1 µg/mL (≈ 2.08 µM)
- MIC (Proteus mirabilis [8]): 1 µg/mL (≈ 2.08 µM)
- MIC50 (Klebsiella pneumoniae [9]): 16 µg/mL (≈ 33.3 µM)
- MIC90 (Klebsiella pneumoniae [9]): > 16 µg/mL
- MIC50 (Klebsiella pneumoniae [10]): ≤ 2 µg/mL
- MIC90 (Klebsiella pneumoniae [10]): > 16 µg/mL
- MIC50 (Escherichia coli [11]): 16 µg/mL (≈ 33.3 µM)
- MIC90 (Escherichia coli [11]): > 16 µg/mL
- MIC (Klebsiella pneumoniae [12]): 2 µg/mL (≈ 4.16 µM)
- MIC (Proteus mirabilis [13]): 2 µg/mL (≈ 4.16 µM)
- MIC50 (Klebsiella pneumoniae [14]): 8 µg/mL (≈ 16.6 µM)
- MIC90 (Klebsiella pneumoniae [14]): > 16 µg/mL
- MIC (Escherichia coli [15]): 2 µg/mL (≈ 4.16 µM)
- MIC50 (Escherichia coli [16]): 16 µg/mL (≈ 33.3 µM)
- MIC90 (Escherichia coli [16]): > 16 µg/mL

Compound: CO/N=C(\C(=O)N[C@@H]1C(=O)N2C(C(=O)O)=C(COC(C)=O)CS[C@H]12)c1csc(N)n1 [CEFOTAXIME]
- MIC50 (Klebsiella pneumoniae [1]): > 32 µg/mL
- MIC90 (Klebsiella pneumoniae [1]): > 32 µg/mL
- MIC (Escherichia coli [2]): 4 µg/mL (≈ 8.78 µM)
- MIC50 (Escherichia coli [3]): > 32 µg/mL
- MIC90 (Escherichia coli [3]): > 32 µg/mL
- MIC50 (Escherichia coli [17]): > 32 µg/mL
- MIC90 (Escherichia coli [17]): > 32 µg/mL
- MIC50 (Escherichia coli [4]): > 32 µg/mL
- MIC90 (Escherichia coli [4]): > 32 µg/mL
- MIC (Klebsiella pneumoniae [18]): 2 µg/mL (≈ 4.39 µM)
- MIC50 (Proteus mirabilis [5]): 32 µg/mL (≈ 70.3 µM)
- MIC90 (Proteus mirabilis [5]): > 32 µg/mL
- MIC (Klebsiella pneumoniae [6]): 1 µg/mL (≈ 2.2 µM)
- MIC (Proteus mirabilis [7]): 8 µg/mL (≈ 17.6 µM)
- MIC (Proteus mirabilis [8]): 0.25 µg/mL (≈ 0.549 µM)
- MIC50 (Klebsiella pneumoniae [9]): > 32 µg/mL
- MIC90 (Klebsiella pneumoniae [9]): > 32 µg/mL
- MIC50 (Klebsiella pneumoniae [10]): 16 µg/mL (≈ 35.1 µM)
- MIC90 (Klebsiella pneumoniae [10]): > 32 µg/mL
- MIC50 (Escherichia coli [11]): > 32 µg/mL
- MIC90 (Escherichia coli [11]): > 32 µg/mL
- MIC (Klebsiella pneumoniae [12]): 2 µg/mL (≈ 4.39 µM)
- MIC (Proteus mirabilis [13]): 16 µg/mL (≈ 35.1 µM)
- MIC50 (Klebsiella pneumoniae [14]): > 32 µg/mL
- MIC90 (Klebsiella pneumoniae [14]): > 32 µg/mL
- MIC (Escherichia coli [15]): 4 µg/mL (≈ 8.78 µM)
- MIC50 (Escherichia coli [16]): > 32 µg/mL
- MIC90 (Escherichia coli [16]): > 32 µg/mL
- MIC50 (Klebsiella pneumoniae [19]): > 32 µg/mL
- MIC90 (Klebsiella pneumoniae [19]): > 32 µg/mL

Compound: CC(C)(O/N=C(\C(=O)N[C@@H]1C(=O)N2C(C(=O)[O-])=C(C[n+]3ccccc3)CS[C@H]12)c1csc(N)n1)C(=O)O [CEFTAZIDIME]
- MIC50 (Klebsiella pneumoniae [1]): 32 µg/mL (≈ 58.5 µM)
- MIC90 (Klebsiella pneumoniae [1]): > 64 µg/mL
- MIC (Escherichia coli [2]): 4 µg/mL (≈ 7.32 µM)
- MIC50 (Escherichia coli [3]): > 32 µg/mL
- MIC90 (Escherichia coli [3]): > 32 µg/mL
- MIC50 (Escherichia coli [17]): 32 µg/mL (≈ 58.5 µM)
- MIC90 (Escherichia coli [17]): > 64 µg/mL
- MIC50 (Escherichia coli [4]): 16 µg/mL (≈ 29.3 µM)
- MIC90 (Escherichia coli [4]): 64 µg/mL (≈ 117 µM)
- MIC (Klebsiella pneumoniae [18]): 64 µg/mL (≈ 117 µM)
- MIC50 (Proteus mirabilis [5]): 64 µg/mL (≈ 117 µM)
- MIC90 (Proteus mirabilis [5]): > 64 µg/mL
- MIC (Klebsiella pneumoniae [6]): 4 µg/mL (≈ 7.32 µM)
- MIC (Proteus mirabilis [7]): 2 µg/mL (≈ 3.66 µM)
- MIC (Proteus mirabilis [8]): 2 µg/mL (≈ 3.66 µM)
- MIC50 (Klebsiella pneumoniae [9]): 32 µg/mL (≈ 58.5 µM)
- MIC90 (Klebsiella pneumoniae [9]): > 64 µg/mL
- MIC50 (Klebsiella pneumoniae [10]): 8 µg/mL (≈ 14.6 µM)
- MIC90 (Klebsiella pneumoniae [10]): > 64 µg/mL
- MIC50 (Escherichia coli [11]): 16 µg/mL (≈ 29.3 µM)
- MIC90 (Escherichia coli [11]): 64 µg/mL (≈ 117 µM)
- MIC (Klebsiella pneumoniae [12]): 16 µg/mL (≈ 29.3 µM)
- MIC (Proteus mirabilis [13]): 64 µg/mL (≈ 117 µM)
- MIC50 (Klebsiella pneumoniae [14]): 32 µg/mL (≈ 58.5 µM)
- MIC90 (Klebsiella pneumoniae [14]): > 64 µg/mL
- MIC (Escherichia coli [15]): 16 µg/mL (≈ 29.3 µM)
- MIC50 (Escherichia coli [16]): 32 µg/mL (≈ 58.5 µM)
- MIC90 (Escherichia coli [16]): 64 µg/mL (≈ 117 µM)
- MIC50 (Klebsiella pneumoniae [19]): 64 µg/mL (≈ 117 µM)
- MIC90 (Klebsiella pneumoniae [19]): > 64 µg/mL

Compound: CO/N=C(\C(=O)N[C@@H]1C(=O)N2C(C(=O)O)=C(CSc3nc(=O)c(O)nn3C)CS[C@H]12)c1csc(N)n1 [CEFTRIAXONE]
- MIC50 (Klebsiella pneumoniae [1]): > 32 µg/mL
- MIC90 (Klebsiella pneumoniae [1]): > 32 µg/mL
- MIC (Escherichia coli [2]): 4 µg/mL (≈ 7.21 µM)
- MIC50 (Escherichia coli [3]): > 32 µg/mL
- MIC90 (Escherichia coli [3]): > 32 µg/mL
- MIC50 (Escherichia coli [17]): > 32 µg/mL
- MIC90 (Escherichia coli [17]): > 32 µg/mL
- MIC50 (Escherichia coli [4]): > 32 µg/mL
- MIC90 (Escherichia coli [4]): > 32 µg/mL
- MIC (Klebsiella pneumoniae [18]): 1 µg/mL (≈ 1.8 µM)
- MIC50 (Proteus mirabilis [5]): 8 µg/mL (≈ 14.4 µM)
- MIC90 (Proteus mirabilis [5]): 32 µg/mL (≈ 57.7 µM)
- MIC (Klebsiella pneumoniae [6]): 2 µg/mL (≈ 3.61 µM)
- MIC (Proteus mirabilis [7]): 2 µg/mL (≈ 3.61 µM)
- MIC (Proteus mirabilis [8]): 1 µg/mL (≈ 1.8 µM)
- MIC50 (Klebsiella pneumoniae [9]): > 32 µg/mL
- MIC90 (Klebsiella pneumoniae [9]): > 32 µg/mL
- MIC50 (Klebsiella pneumoniae [10]): 8 µg/mL (≈ 14.4 µM)
- MIC90 (Klebsiella pneumoniae [10]): > 32 µg/mL
- MIC50 (Escherichia coli [11]): > 32 µg/mL
- MIC90 (Escherichia coli [11]): > 32 µg/mL
- MIC (Klebsiella pneumoniae [12]): 2 µg/mL (≈ 3.61 µM)
- MIC (Proteus mirabilis [13]): 8 µg/mL (≈ 14.4 µM)
- MIC50 (Klebsiella pneumoniae [14]): > 32 µg/mL
- MIC90 (Klebsiella pneumoniae [14]): > 32 µg/mL
- MIC (Escherichia coli [15]): 4 µg/mL (≈ 7.21 µM)
- MIC50 (Escherichia coli [16]): > 32 µg/mL
- MIC90 (Escherichia coli [16]): > 32 µg/mL
- MIC50 (Klebsiella pneumoniae [19]): > 32 µg/mL
- MIC90 (Klebsiella pneumoniae [19]): > 32 µg/mL
